The results in this text go back to ChEMBL document CHEMBL1122149, “Beta-carbolines: synthesis and neurochemical and pharmacological actions on brain benzodiazepine receptors” (J Med Chem, 1982).

The target in the first experiment is T1, GABA-A receptor; anion channel (Rattus norvegicus) (UniProt O09028+P15431+P18506+P18508+P19969+P20236+P23574+P23576+P28471+P28473+P30191+P62813+P63079+P63138+Q91ZM7+Q9ES14).
The Hill coefficient is the slope factor of the fitted curve. As to `CCOC(=O)c1cc2c(cn1)[nH]c1ccccc12`, the Hill coefficient is 0.74.

The target in a further experiment is T1, GABA-A receptor; anion channel (Rattus norvegicus). The experiment in a line: Hill coefficient for inhibition of ~2 nM [3H]diazepam binding to GABA-A benzodiazepine receptor of rat cerebral cortical membrane. In short, it runs like this: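 Rat cerebral cortex tissue was homogenized in 100 volumes of 50 mM Tris-HCl pH 7.4 and washed three times by centrifugation at 20000g. […] Hill coefficients came from least mean squares regression of the inhibition curves.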
As for `O=C(O)c1cc2c3ccccc3nc-2c[nH]1`, the Hill coefficient was found to be 0.72.
Same read-out and setting: with `COC(=O)c1cc2c(cn1)[nH]c1ccccc12` [BETA-CCM] the figure was 0.7; with `OCc1cc2c3ccccc3nc-2c[nH]1`, 0.93; with `CC(=O)c1cc2c3ccccc3nc-2c[nH]1`, 0.73.
Same read-out and setting: with `O=Cc1cc2c3ccccc3nc-2c[nH]1` the figure was 0.93.

The next experiment concerns the target GABA-A receptor; anion channel. Briefly: In vitro inhibition of [3H]diazepam binding to benzodiazepine receptor in rat cerebral cortical membrane. The class given is cell membranes.
As usually defined, the Ki is the dissociation constant of the complex between target and ligand, obtained from inhibition or displacement. Read a high Ki as lower affinity. As to `COC(=O)C1Cc2c([nH]c3ccccc23)C(CO)N1` (stereo in doubt; 17), the Ki worked out at 5 µM.
Regarding `COC(=O)C1Cc2c([nH]c3ccccc23)C(C)N1` (configuration not stated), the Ki was > 50 µM.
As for `CN1C=Cc2c([nH]c3ccccc23)C1`, the Ki is > 100 µM.
The same measure, in the same setting: in the case of `COc1ccc2[nH]c3c(c2c1)C=CNC3` it was > 500 µM; in that of `CCc1nc(C(=O)OC)cc2c1[nH]c1ccccc12`, 7.54 µM.
The same measure, in the same setting: with `O=C(O)c1cc2c3ccccc3nc-2c[nH]1` the figure was 24 µM; with `COC(=O)c1cc2c3ccccc3n(C)c2cn1`, > 50 µM.
On the same count and under the same terms, with `COC(=O)C1Cc2c([nH]c3ccc(O)cc23)CN1` (configuration not stated) the figure was 0.573 µM; with `COC(=O)C1CC2=C(C(c3ccccc3)N1)N(C)c1ccccc1C2` (configuration not stated), > 100 µM.
Turning to `CN(C)CCc1c[nH]c2ccccc12`, the inhibitory constant (Ki) is > 100 µM.
On the same count and under the same terms, in the case of `COC(=O)c1cc2c(cn1)[nH]c1ccc(O)cc12` it was 0.00266 µM; in that of `COC(=O)c1cc2c(cn1)[nH]c1ccccc12` [BETA-CCM], 0.00105 µM.
On to `COC(=O)C1Cc2c([nH]c3ccccc23)C(c2ccccc2)N1` (stereo in doubt; 60), for which the Ki stood at 174 µM.
On the same count and under the same terms, in the case of `COC(=O)C1Cc2c([nH]c3ccccc23)C(c2ccccc2)N1` (stereo in doubt; 49) it was 54 µM; in that of `COC(=O)c1cnc2ccccc2c1`, > 100 µM.
Same read-out and setting: with `CC(O)c1cc2c3ccccc3nc-2c[nH]1` (configuration not stated) the figure was 3.16 µM; with `O=Cc1cccnc1` [NICOTINALDEHYDE], > 100 µM.
Same read-out and setting: in the case of `CCC1NC(C(=O)OC)=Cc2c1n(C)c1ccccc21` (configuration not stated) it was > 100 µM.
Turning to `O=Cc1cnc2ccccc2c1`, the inhibition constant (Ki) is > 100 µM.
On the same count and under the same terms, in the case of `c1ccc2cnccc2c1` [ISOQUINOLINE] it was > 100 µM; in that of `COC(=O)C1Cc2ccccc2CN1` (configuration not stated), > 100 µM; in that of `OCc1cc2c3ccccc3nc-2c[nH]1`, 1.47 µM.
For `O=Cc1ccccn1` [2-PYRIDINECARBOXALDEHYDE], the Ki is > 100 µM.
As for `CC(=O)c1cc2c3ccccc3nc-2c[nH]1`, the affinity corresponds to a Ki of 0.058 µM.
`Cc1nccc2c1[nH]c1ccccc12` [HARMAN] came in with a Ki of 12.4 µM.
With `COC(=O)C1=Cc2c([nH]c3ccccc23)C(c2cccnc2)N1` (configuration not stated), the Ki is 6.25 µM.
Still for that read-out and setting: in the case of `CCOC(=O)c1cc2c(cn1)[nH]c1ccccc12` it was 0.0011 µM; in that of `CCCOC(=O)c1cc2c(cn1)[nH]c1ccccc12`, 0.001 µM.
Consider `O=C(O)c1cnc2ccccc2c1`, for which the Ki is > 100 µM.
Same read-out and setting: in the case of `O=C(O)C1Cc2ccccc2CN1` (configuration not stated) it was > 100 µM.
On to `CC(=O)c1ccccn1`, for which the Ki is > 100 µM.
The same measure, in the same setting: with `COC(=O)C(Cc1c[nH]c2ccccc12)N(C)C` (configuration not stated) the figure was > 100 µM; with `CCC1NC(C(=O)OC)Cc2c1[nH]c1ccc(O)cc21` (stereo in doubt; 14a), > 100 µM; with `COC(=O)c1cc2c([nH]c3ccccc32)c(-c2ccccc2)n1`, 3.89 µM.
In the case of `CCC1NC(C(=O)OC)Cc2c1[nH]c1ccccc21` (configuration not stated), the Ki is > 100 µM.
The same measure, in the same setting: with `CN(C)CCc1c[nH]c2ccc(O)cc12` [BUFOTENINE] the figure was > 100 µM; with `O=Cc1cc2c3ccccc3nc-2c[nH]1`, 0.0623 µM; with `c1ccc2c(c1)[nH]c1cnccc12` [NORHARMANE], 1.62 µM.
In the case of `CCC1NC(C(=O)OC)Cc2c1[nH]c1ccc(O)cc21` (stereo in doubt; 14a+14b), the inhibition constant (Ki) was found to be 39 µM.
Same read-out and setting: in the case of `COC(=O)C1Cc2c([nH]c3ccccc23)C(CO)N1` (stereo in doubt; 18) it was 0.51 µM; in that of `O=C(O)C1Cc2c([nH]c3ccccc23)C(c2ccccc2)N1` (configuration not stated), 6.11 µM; in that of `Oc1cc2c(cc1O)CNCC2`, > 100 µM.
The same measure, in the same setting: with `COC(=O)c1cc2ccccc2cn1` the figure was 13.2 µM.
Take `C1=Cc2c([nH]c3ccccc23)CN1`: the Ki was > 100 µM.
The same measure, in the same setting: in the case of `COc1cc2c(cc1OC)CNCC2` it was > 100 µM.
For `Oc1ccc2[nH]c3c(c2c1)C=CNC3`, the Ki is > 100 µM.
